Data set [1] concerns Mus musculus. Put plainly: Antiradiation evaluation test was carried out in mice and percent of survival of animals after 30-day was determined at lowest dose of 280 mg/kg required for the highest survival rate. Type of data set: functional. The settings on record: 720 h.
The species named for data set [2] is Mus musculus. Put plainly: Antiradiation evaluation test was carried out in mice and mean survival time(MST) for mice that died over a 30 day period was determined. The data set is classed as functional. In short, it runs like this: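 Mice (strain "H", both sexes, 23-25 g, 20 per group) were given the drug as a methylcellulose/Tween-80 suspension and exposed to 800-rad X-rays at 96 rads/min alongside untreated controls. The value is the mean survival time of the mice that died within the 30-day observation period.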

Data set [3] can be described thus: Antiradiation evaluation test was carried out in mice and lethal dose for antiradiation effect at 800 rads was evaluated by the x-ray. The data set is classed as ADME, organism-based. As to conditions: mouse, in vivo.
Data set [4] relates to Mus musculus. Kind of data set: Antiradiation evaluation test was carried out in mice and percent of survival of animals after 30-day was determined at lowest dose of 150 mg/kg required for the highest survival rate. Type of data set: functional. The settings on record: 720 h.
Data set [5] deals with Mus musculus. Put plainly: Antiradiation evaluation test was carried out in mice and percent of survival of animals after 30-day was determined at lowest dose of 360 mg/kg required for the highest survival rate. Type of data set: functional. The settings on record: 720 h.
The subject of data set [6] is Mus musculus. Put plainly: Antiradiation evaluation test was carried out in mice and percent of survival of animals after 30-day was determined at lowest dose of 250 mg/kg required for the highest survival rate. As to conditions: 720 h. The data set is classed as functional.
Data set [7] relates to Mus musculus. Put plainly: Antiradiation evaluation test was carried out in mice and percent of survival of animals after 30-day was determined at lowest dose of 125 mg/kg required for the highest survival rate. As to conditions: 720 h. The data set is classed as functional.
Data set [8] deals with Mus musculus. Kind of data set: Antiradiation evaluation test was carried out in mice and percent of survival of animals after 30-day was determined at lowest dose of 340 mg/kg required for the highest survival rate. Type of data set: functional. The settings on record: 720 h.
The subject of data set [9] is Mus musculus. Kind of data set: Antiradiation evaluation test was carried out in mice and percent of survival of animals after 30-day was determined at lowest dose of 210 mg/kg required for the highest survival rate. The data set is classed as functional. The settings on record: 720 h.

In turn, `CCOc1ccc(N/C(CSC(=S)N(CC)CC)=N/c2ccc(OC)cc2)cc1` had a survival at 280 mg/kg in the data set on Mus musculus [1] of 60%. In the data set listed under Mus musculus [2], the MST is 13.5 days. Also, the LD50 in data set [3] was 1270 mg/kg.

As for `CCN(CC)C(=S)SC/C(=N\c1ccccc1)Nc1ccc(OC)cc1`, the survival at 150 mg/kg with Mus musculus [4] is 10%. In the data set listed under Mus musculus [2], the MST came to 10.8 days. Besides, the LD50 in data set [3] turned out to be 780 mg/kg.

Take `CCOc1ccc(/N=C(\CSC(=S)N(CC)CC)Nc2ccc(OCC)cc2)cc1`: the survival at 360 mg/kg in the data set on Mus musculus [5] was 70%. For the same molecule, the MST in the data set filed under Mus musculus [2] stood at 13.5 days. In data set [3], this molecule returned an LD50 of 1240 mg/kg.

Molecule `CCN(CC)C(=S)SC/C(=N\c1ccc(C)cc1)Nc1ccc(OC)cc1` came in with an MST in the data set filed under Mus musculus [2] of 9.8 days. Besides, the survival at 250 mg/kg in the data set on Mus musculus [6] was 40%. The LD50 in data set [3] turned out to be 970 mg/kg.

In turn, `CCOc1ccc(N/C(CSC(=S)N(CC)CC)=N/c2ccccc2)cc1` registered a survival at 150 mg/kg with Mus musculus [4] of 35%. Moreover, the MST in the data set listed under Mus musculus [2] turned out to be 9.1 days. In [3], this molecule yielded an LD50 of 800 mg/kg.

Molecule `CCN(CC)C(=S)SC/C(=N\c1ccccc1)Nc1ccc(C)cc1` yielded an MST in the data set filed under Mus musculus [2] of 9.6 days. In the data set with Mus musculus [7], this molecule displayed a survival at 125 mg/kg of 10%. Further, the LD50 in data set [3] amounted to 720 mg/kg.

In the data set listed under Mus musculus [2], `CCN(CC)C(=S)SC/C(=N\c1ccc(OC)cc1)Nc1ccc(OC)cc1` gave an MST of 14.3 days. This molecule registered a survival at 340 mg/kg in the data set with Mus musculus [8] of 60%. The same molecule returned an LD50 in data set [3] of 1370 mg/kg.

Consider `CCN(CC)C(=S)SC/C(=N\c1ccccc1)Nc1ccccc1`, for which the survival at 150 mg/kg in the data set with Mus musculus [4] was 5%. Also, the MST in the data set filed under Mus musculus [2] is 8.1 days. The same molecule yielded an LD50 in data set [3] of 840 mg/kg.

`CCN(CC)C(=S)SC/C(=N\c1ccc(C)cc1)Nc1ccc(C)cc1` registered an MST in the data set filed under Mus musculus [2] of 6.1 days. The LD50 in data set [3] is 970 mg/kg. In the data set on Mus musculus [9], this molecule yielded a survival at 210 mg/kg of 0%.

Take `CCOc1ccc(N/C(CSC(=S)N(CC)CC)=N/c2ccc(C)cc2)cc1`: the MST in the data set listed under Mus musculus [2] was found to be 10.5 days. In [3], this molecule showed an LD50 of 850 mg/kg. The molecule also registered a survival at 210 mg/kg with Mus musculus [9] of 25%.

One may read the LD50 as the dose at which mortality reaches 50%. Lower therefore signals greater toxicity.

Source of the values: ChEMBL document CHEMBL1123723, “S-[(N,N'-diarylamidino)methyl] diethyldithiocarbamates and related amides as potential radioprotectants” (J Med Chem, 1987).
